Results taken from the RNAGym collection of RNA variant scans (doi:10.1126/science.aae0568).
Variants at the floor of the assay were thinned out.

B1: tRNA (parent)
chain: GUUCCGUUGGCGUAAUGGUAACGCGUCUCCCUCCUAAGGAGAAGACUGCGGGUUCGAGUCCCGUACGGAACG

Variants of: B1
Assay: yeast fitness relative to wild type (ratio to wild type); higher = fitter; tRNA-Arg(CCU), competitive growth, 37 C, YPD
Procedure, shortened: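 Amplicons of the tRNA-Arg(CCU) gene were sequenced, 100-nucleotide paired-end, from the start population and from each end population of a pooled yeast competition. The competition, in six parallel replicates, lasted 24 hours in YPD at 37°C. Fitness relative to wild type was calculated from changes in genotype frequencies. Genotypes had to have ≥ 100 starting reads, and estimates < 0.5 were set to 0.5.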
For C5G A20G C22G C29G G63C, the yeast fitness was no more than 0.5. In the case of C5G A20G C22G C29G G63A, the yeast fitness is reported as no more than 0.5. Variant C5G C22G G56A has a yeast fitness of 0.788. In the case of C5G C22A U26C C33G U35A, the yeast fitness is reported as no more than 0.5. With C5G A20G A36C G63A the yeast fitness was no more than 0.5. C5G A37G G41C showed a yeast fitness of no more than 0.5. With C5G A42G U54A the yeast fitness was 0.639. In the case of C5G A14C G44C, the yeast fitness is reported as no more than 0.5. In the case of C5G A14U G25A G48C C61A, the yeast fitness is reported as 0.528. C5G A14U C24U C55G A70U showed a yeast fitness of no more than 0.5. Variant C5G C22A A69C has a yeast fitness of 0.603. For C5G A21G C27G C34G A43C C46G A70G, the yeast fitness was 0.561. For C5G A15G A36G A43G, the yeast fitness was 0.593. For C5G A45C C46U, the yeast fitness was 0.643. Work on C5G A36G G68C yielded a yeast fitness of 0.596. C5G A36G G68U gave a yeast fitness of 0.525. Work on C5G C22A A43G yielded a yeast fitness of 0.557. In the case of C5A U53A U59A A69U, the yeast fitness is reported as 0.712. For C5G A20G A40G G44A C46G A70C, the yeast fitness was no more than 0.5. With C5G C22U G50U the yeast fitness was 0.563. For C5G A20U C31G, the yeast fitness was no more than 0.5. Variant C5G C24G C30G C31U U35A A36U G44A has a yeast fitness of 0.832. C5G C22U U26C gave a yeast fitness of no more than 0.5. In the case of C5G C22G U47A A70C, the yeast fitness is reported as no more than 0.5. C5G A21U C33U G50A gave a yeast fitness of 0.835. With C5G C24G C30G C31U U35A A36U the yeast fitness was 0.755. C5G A42C G48A showed a yeast fitness of 0.587. For C5G A36G A40C, the yeast fitness was 0.683. In the case of C5G A42G A70C, the yeast fitness is reported as 0.805. C5G A15C G48C G68U gave a yeast fitness of no more than 0.5. In the case of C5G A20G, the yeast fitness is reported as 0.965. In the case of C5G A40C U53G C60A, the yeast fitness is reported as no more than 0.5. Work on C5A U47A yielded a yeast fitness of 0.786. C5G A37U G67A showed a yeast fitness of no more than 0.5. C5G A14C G18A A40G C46U C49U U53A showed a yeast fitness of no more than 0.5. Work on C5A U35C G44A G48C C55G A69U yielded a yeast fitness of 0.56. C5G A15U C46U showed a yeast fitness of 0.594. C5G A40C A70G showed a yeast fitness of 0.543. C5G A21C G39A gave a yeast fitness of no more than 0.5. With C5A U35C G44A G48C C55G C66G the yeast fitness was no more than 0.5. In the case of C5G A37C G38A C60G, the yeast fitness is reported as no more than 0.5. C5G A43U A65C gave a yeast fitness of 0.557. For C5G A14U G67A, the yeast fitness was 0.612. C5G A14U G38A A40U G50C C60G A70G gave a yeast fitness of no more than 0.5. In the case of C5G A36C, the yeast fitness is reported as 0.772. Variant C5G A36G has a yeast fitness of 1.01. For C5G A36U, the yeast fitness was 0.583. C5G A40U G58C showed a yeast fitness of 0.732. In the case of C5G A20G U53A G67A, the yeast fitness is reported as no more than 0.5. Work on C5G A21U C49U yielded a yeast fitness of no more than 0.5. C5A U53A showed a yeast fitness of 0.722. Work on C5G C11U A37C A43G G50A yielded a yeast fitness of no more than 0.5. C5G A36U C62U showed a yeast fitness of no more than 0.5. C5G C11U C61G showed a yeast fitness of no more than 0.5. For C5G C11U C60G, the yeast fitness was no more than 0.5. In the case of C5G A14U A43G G67C, the yeast fitness is reported as 0.56. Work on C5G A37U C46U A69C yielded a yeast fitness of no more than 0.5. Variant C5G C22U G56C has a yeast fitness of no more than 0.5. C5G A42G C61A G63C showed a yeast fitness of no more than 0.5. C5G C11G C62U gave a yeast fitness of no more than 0.5. C5G A20C C27A G39A C61G showed a yeast fitness of no more than 0.5. Work on C5G A43C G48C U64C yielded a yeast fitness of no more than 0.5. Work on C5G C11U A42G C49U C66U G67A yielded a yeast fitness of no more than 0.5. C5A U54C showed a yeast fitness of 0.722. C5G A15G A36G A45C G50U gave a yeast fitness of no more than 0.5. C5G C11G C24U C62A showed a yeast fitness of 0.584. Work on C5G A36G A45G G51C C61A yielded a yeast fitness of no more than 0.5. With C5G A14C A37G G52U C62G the yeast fitness was no more than 0.5. With C5G A15G A42C the yeast fitness was 0.544. In the case of C5G A15G C24G U32A C34G C66U, the yeast fitness is reported as no more than 0.5. With C5G A37U the yeast fitness was 0.726. Work on C5G A37C yielded a yeast fitness of 0.731. Variant C5G C22A A42U G48A C62A has a yeast fitness of no more than 0.5. Variant C5G C11G A14U A15U G56A U59G has a yeast fitness of no more than 0.5. In the case of C5G A45C C66G, the yeast fitness is reported as no more than 0.5. Variant C5G A15G U16A A20G U28A C30A C33A A36U has a yeast fitness of 0.553. Variant C5G C11G G44A G50C U54C C61U A69U A70C has a yeast fitness of no more than 0.5. C5G A20U G25A G41A C55G U64G gave a yeast fitness of 0.534. Variant C5G A21G U32C has a yeast fitness of 0.63. In the case of C5G A15U C24A, the yeast fitness is reported as 0.654. C5G C11U A14U A37U A45C showed a yeast fitness of no more than 0.5. C5G C24G G41C gave a yeast fitness of no more than 0.5. C5G A43U G48C gave a yeast fitness of 0.602.
